By IC50 is commonly meant the concentration needed to halve the response being measured.

This is an account of results in ChEMBL document CHEMBL1149704, “Virtual screening application of a model of full-length HIV-1 integrase complexed with viral DNA” (Bioorg Med Chem Lett, 2007).

For test [1], the target named is T1, Human immunodeficiency virus type 1 integrase (Human immunodeficiency virus 1, UniProt Q7ZJM1). Kind of test: Inhibition of HIV1 integrase 3' processing activity. An outline of the steps: (§1)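 Hits from the electrochemiluminescent screen were confirmed in a gel-based assay with Mg2+. IC50 values were determined separately for 3'-processing and strand transfer.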
T1 sequence (Q7ZJM1 whole entry): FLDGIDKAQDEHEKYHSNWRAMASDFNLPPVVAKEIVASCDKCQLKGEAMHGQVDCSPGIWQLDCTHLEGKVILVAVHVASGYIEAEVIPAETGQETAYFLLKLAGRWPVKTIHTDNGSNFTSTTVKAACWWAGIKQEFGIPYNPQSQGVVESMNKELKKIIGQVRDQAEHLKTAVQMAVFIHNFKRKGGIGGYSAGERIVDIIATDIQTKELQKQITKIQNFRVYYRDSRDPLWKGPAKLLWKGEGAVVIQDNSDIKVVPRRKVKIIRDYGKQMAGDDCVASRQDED

Test [2] concerns the target T1, Human immunodeficiency virus type 1 integrase. Put plainly: Inhibition of HIV1 integrase by BioVeris assay. An outline of the steps:
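Electrochemiluminescent high-throughput screen measuring HIV-1 integrase strand transfer in the presence of Mg2+, with ruthenium-labelled reagents.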

For test [3] the target is unchanged. Kind of test: Inhibition of HIV1 integrase strand transfer activity. An outline of the steps: as §1

Where only a bound is given, the exact number is not on record here.

Turning to `CC(C)n1nc(C(=O)NN/C(=C/CC(=O)O)c2ccc(Br)cc2)c2ccccc2c1=O`, the 50% inhibitory concentration (IC50) in test [1] was determined as 295 µM; in test [2], 670 µM.

On to `O=C(O)CCC(=O)Nc1ccccc1-c1ccccc1NC(=O)CCC(=O)O`, for which the 50% inhibitory concentration (IC50) in test [1] was > 333 µM; in test [3] it was > 333 µM; in test [2], 37 µM.

Regarding `O=C(O)COc1ccccc1/C=N/NC(=O)CSc1nc2ccccc2[nH]1`, the values for the IC50 in test [1], in test [3] and in test [2] were 155 µM, 120 µM and 780 µM, respectively.

As to `C=C(NNC(=O)C1CC1c1ccccc1)c1cccc(NC(=O)C2CCCCC2C(=O)O)c1` (stereo unspecified), the IC50 in test [1] came out at 65 µM; in test [3], 49 µM; in test [2] it was 113 µM.

In the case of `C=C(NNC(=O)c1c[nH]c2ccccc12)c1cccc(NC(=O)CCCC(=O)O)c1`, the half-maximal inhibitory concentration (IC50) came out at 120 µM in test [1], 70 µM in test [3] and 141 µM in test [2].

As for `C=C(NNC(=O)C(C)Oc1ccccc1Cl)c1cccc(NC(=O)C2CCCCC2C(=O)O)c1` (stereo unspecified), the IC50 in test [1] is > 333 µM; in test [3], > 333 µM; in test [2] it was 182 µM.

For the compound `C=C(NNC(=O)Cc1ccc(O)cc1)c1ccc(NC(=O)CCC(=O)O)cc1`, the figures for the IC50 in test [1], in test [3] and in test [2] were 204 µM, 114 µM and 292 µM, respectively.

For `Cc1n[nH]c(O)c1C(c1ccc(-c2ccc(Cl)c(C(=O)O)c2)o1)c1c(O)n[nH]c1C`, the results for the IC50 in test [1], in test [3] and in test [2] were 87 µM, 57 µM and 121 µM, respectively.

Take `Cc1[nH]nc(O)c1CC(=O)N/N=C/c1ccccc1OCC(=O)O`: the 50% inhibitory concentration (IC50) in test [1] turned out to be 121 µM; in test [3], 54 µM; in test [2] it was 580 µM.
